DENV2 CPE – protects cells from dengue virus 2 cytopathic effect | CPE inhibition, % at 9.99 µM | DENV2-infected cells, cytopathic effect rescue, plate reader | 350,000 compounds, 1.7% hits | AID 651640; in the data active = CPE inhibition above about 20%, passing the limit was not always enough; inconclusive = no clear call, values can overlap the other calls; tested in BHK-21 cells;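 note: 0% = median of neutral control wells and 100% = median of positive control wells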
CAL PDZ FP-1 – blocks peptide binding to the human CAL PDZ domain; purified CAL PDZ, TMR-peptide fluorescence polarization, 1 h; inhibition, % at 24.9 µM; 300,000 compounds, 0.92% hits;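 active = mean inhibition of at least 30% with at least half of replicates also reaching 30%; inconclusive = no clear call, values can overlap the other calls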;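 note: 0% = DMSO neutral control and 100% = excess unlabeled competitor peptide PRC23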
CAL PDZ FP-2 – inhibitors of human CAL PDZ peptide binding | Q9HD26 | purified CAL PDZ, TMR-peptide fluorescence polarization, 1 h | inhibition, % at 20 µM | 330,000 compounds, 0.02% hits;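 active = highest replicate inhibition of at least 40%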;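 note: plate controls were DMSO neutral control wells for no effect and unlabeled competitor peptide control wells for full effect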
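Material: tagged CAL PDZ protein CerCALP, purified; buffer or medium: sodium phosphate/NaCl buffer pH 7.4 with TCEP, IgG, Thesit; also added: fluorescent TMR peptide probe; schedule: 1 h incubation at room temperature before polarization reading; technique: fluorescence polarization from S- and P-plane intensities, G-factor corrected; control set: unlabelled peptide and DMSO controls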
ERAP1 inh – blocks human ERAP1 aminopeptidase activity | recombinant ERAP1, Leu-AMC fluorescence, 60 min | 340,000 compounds, 0.15% hits | inhibition, % at 10.7 µM | Q9NZ08;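 active = mean replicate inhibition of at least 30%, or all replicates individually reaching that 30% level; inactive = mean below 30% and not every replicate reaching it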;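 note: 0% = neutral control wells and 100% = L-leucinethiol positive control wells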
SIRT5 block – sirtuin-5 (human) deacylase inhibition; Q9NXA8; Purified SirT5, succinyl-peptide AMC, trypsin-coupled fluorescence; inhibition, % at 15 µM; 330,000 compounds, 1.1% hits; in the data active = inhibition above about 15%; inconclusive = no clear call, values can overlap the other calls
S100A4 MyoIIA – blocks human S100A4 binding to myosin IIA peptide; 360,000 compounds, 0.14% hits; P26447; AID 652163; S100A4/TAMRA-MyoIIA peptide fluorescence polarization; inhibition, % at 10.7 µM;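 active = mean inhibition of at least 70% across replicates, with every replicate also reaching that level; inconclusive = mean inhibition reaches 70% but some replicates fall short; inactive = mean inhibition below 70%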
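Material: human S100A4 monomer with TAMRA-labelled myosin IIA peptide; buffer or medium: HEPES pH 7.2 with CaCl2, KCl, NaCl, DTT, Triton; compound dosing: one concentration per compound; schedule: 5 min incubation before reading; benchmarks: neutral control DMSO, positive control TFP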
* = called active by the depositor; u = inconclusive; x = not tested or not shown. Only some compounds are listed: those with a hit (about 2.9% of all), similar ones and a draw of the others.

SMILES | DENV2 CPE | CAL PDZ FP-1 | CAL PDZ FP-2 | ERAP1 inh | SIRT5 block | S100A4 MyoIIA
CCCC(=O)Nc1ccc2c(c1)C(=O)N(C)C[C@@H](OC)[C@@H](C)CN(Cc1ccccc1F)[C@H](C)CO2 | 7 | x | x | 2 | -9 | 1
CC(C)NC(=O)Nc1ccc2c(c1)CC(=O)N([C@H](C)CO)C[C@@H](C)[C@@H](CN(C)C(=O)Nc1ccc(F)cc1)O2 | -13 | x | x | -4 | 1 | -1
Nc1nonc1-n1nnc(C(=O)N/N=C/c2ccccn2)c1-c1ccccc1 | -3 | 4 | -2 | 2 | 0 | -1
O=[N+]([O-])c1cccnc1N/N=C/c1ccccc1O | -3 | 76* | -1 | -8 | -8 | -5
CC(=O)N1c2ccc(S(=O)(=O)N3CCCC3)cc2CC1C(=O)NCc1ccccc1F (centres undefined) | -6 | 4 | -1 | 0 | 1 | -6
Cc1noc(NS(=O)(=O)c2ccc(NC(=O)c3ccc(N(C)C)cc3)cc2)c1C | -3 | 58* | 0 | 2 | 6 | 1
Cc1cccc(-c2ccc([C@@H]3[C@@H](CO)N4C(=O)CN(S(=O)(=O)c5cccc(F)c5)C[C@@H]34)cc2)c1 | -5 | x | x | 0 | 20* | 9
O=C(C[C@H]1CC[C@H]2[C@@H](COC[C@H](O)CN2C(=O)Nc2ccccc2)O1)NC1Cc2ccccc2C1 | -5 | x | x | 1 | -5 | -7
C[C@H](CO)N1C[C@H](C)[C@@H](CN(C)Cc2ccc(Cl)c(Cl)c2)Oc2c(NC(=O)CCC(F)(F)F)cccc2C1=O | 22* | -1 | 0 | x | x | 0
COc1ccc(NC(=O)Nc2c[nH]c(=O)[nH]c2=O)cc1 | -2 | 59* | -1 | -3 | -1 | -2
Cc1cccc(C(=O)O/N=C(\N)c2cccc([N+](=O)[O-])c2)c1 | -3 | x | -1 | -1 | -3 | 7
CN(C)c1nc(NCc2ccccc2)nc(Oc2ccc(=O)[nH]n2)n1 | x | 40* | 0 | x | x | x
Cc1ccc(NC(=O)c2ccc(Br)o2)cc1S(=O)(=O)N(C)C | -4 | -3 | -2 | -3 | 0 | -1
CCCNC(=O)N1CC[C@@H]2[C@@H](CO)N(C)c3ccc(-c4ccc(F)cc4)cc3[C@@H]21 | -15 | x | x | 2 | -3 | 93*
COc1ccc(Cl)cc1-c1cc(C(=O)Nc2ccc(C)c(NS(C)(=O)=O)c2)[nH]n1 | -2 | x | x | 14 | 0 | -7
CC(C)Cc1nnc(NC(=O)CCC(=O)N2CCN(c3ccc([N+](=O)[O-])cc3)CC2)s1 | -2 | -6 | -2 | 2 | 8 | 7
O=C(C[C@H]1CC[C@H](NS(=O)(=O)c2cccc(F)c2)[C@@H](CO)O1)NCc1ccc2c(c1)OCO2 | -6 | x | x | 3 | 5 | 105*
C[C@@H]1CN([C@@H](C)CO)C(=O)c2cc(NC(=O)Nc3cccc4ccccc34)ccc2O[C@@H]1CN(C)S(C)(=O)=O | -4 | x | x | -1 | 0 | -19
COc1cccc(CN2CC3(CN(C(=O)Nc4c(C)noc4C)C3)c3c([nH]c4cc(OC)ccc34)[C@H]2CO)c1 | 12 | x | x | -2 | 2 | 14
C[C@@H]1CCCCO[C@H](CN(C)S(=O)(=O)c2cccs2)[C@H](C)CN([C@@H](C)CO)C(=O)c2cc(NS(=O)(=O)c3ccc(Cl)cc3)ccc2O1 | 31* | x | x | -3 | 5 | 14
C[C@@H]1CCCCO[C@H](CN(C)S(=O)(=O)c2ccccc2)[C@@H](C)CN([C@@H](C)CO)C(=O)c2cc(NC(=O)CCCN(C)C)ccc2O1 | 111* | x | x | -3 | 1 | -4
COc1ccc(CN(C)C[C@@H]2OCCCC[C@@H](C)Oc3ccc(NS(=O)(=O)c4cccs4)cc3C(=O)N([C@@H](C)CO)C[C@H]2C)cc1 | 27* | x | x | 1 | 2 | 17
O=C(CNc1cccc([N+](=O)[O-])c1)NCCCc1ccccc1 | -4 | 38* | 0 | -4 | -4 | 20
C[C@H]1CN([C@@H](C)CO)C(=O)Cc2cc(NC(=O)Nc3ccc(F)cc3)ccc2O[C@H]1CN(C)S(=O)(=O)c1ccc(Cl)cc1 | 43* | x | x | -2 | 4 | 0
CC(C)Cc1nnc(NC(=O)Cc2ccc([N+](=O)[O-])cc2)s1 | x | -2 | -1 | -1 | 29* | -3
